{"data": "Published values collected from several papers", "cell line": "MDA-MB-231", "read-out": "cell growth or viability", "note": "Lines come from different studies, so protocols differ."}
{"SMILES": "CC(C)CNC(=S)N/N=C/c1cccc2cc3ccccc3nc12", "assay": "MTT", "setting": "48 h", "IC50": "> 50 µM"}
{"SMILES": "Cc1ccc(S(=O)(=O)n2cc(/C=N/NC(=O)c3ccco3)c3ccccc32)cc1", "assay": "MTT", "setting": "48 h", "IC50": "29.6 µM"}
{"SMILES": "CNC(=S)N/N=C/c1cccc2cc3ccccc3nc12", "assay": "MTT", "setting": "48 h", "IC50": "18.9 µM"}
{"SMILES": "Cc1ccc(S(=O)(=O)n2cc(/C=N/NC(=O)Cc3cc(F)cc(F)c3)c3ccccc32)cc1", "assay": "MTT", "setting": "48 h", "IC50": "32.1 µM"}
{"SMILES": "CO[C@H]1[C@H](O[C@H]([C@H]2O[C@@H](n3ccc(=O)[nH]c3=O)[C@H](O)[C@@H]2O)[C@H](NCCCNC(=O)[C@@H](NC(=O)[C@@H](NC(=O)N[C@H](C(=O)O)C(C)C)[C@@H]2CCN=C(N)N2)[C@@H](OC(=O)CCCCCCCCCCCCN(O)C(=N)N)C(C)C)C(=O)O)O[C@H](CN)[C@H]1O", "assay": "WST-1", "IC50": "0.98 µM"}
{"SMILES": "CN1CCc2c(c3ccccc3n2Cc2ccc(C(=O)NO)cc2)C1", "assay": "CCK-8", "setting": "48 h", "IC50": "24.7 µM"}
{"SMILES": "O=C(Nc1ccc(Oc2nc3ccccc3n3cnnc23)cc1)Nc1cccc(Cl)c1", "assay": "MTT", "setting": "24 h", "IC50": "33.6 µM"}
{"SMILES": "CC1CCC(C(C)C)C(OC2=C(Cl)C(=O)c3ccccc3C2=O)C1 (stereo not shown)", "assay": "MTT", "setting": "24 h", "IC50": "5 µg/mL"}
{"SMILES": "C[C@H]1[C@H](C)CC[C@]2(C)CC[C@]3(C)C(=CC(=O)[C@@H]4[C@@]5(C)CC[C@@H](O)[C@](C)(C(=O)NCc6cn(-c7ccccc7C(F)(F)F)nn6)[C@@H]5CC[C@]43C)[C@H]12", "assay": "MTT", "setting": "24 h", "IC50": "69.9 µM"}
{"SMILES": "COc1cc([C@@H]2c3cc4c(cc3[C@@H](O[C@@H]3O[C@@H]5CO[C@@H](C)O[C@H]5[C@H](O)[C@H]3O)[C@H]3COC(=O)[C@H]23)OCO4)cc(OC)c1O", "assay": "ATP luminescence", "setting": "48 h", "IC50": "2.15 µM"}
{"SMILES": "Cc1ccc(S(=O)(=O)n2cc(/C=N/NC(=O)c3ccc(C)c(F)c3)c3ccccc32)cc1", "assay": "MTT", "setting": "48 h", "IC50": "21.3 µM"}
{"SMILES": "O=C1Nc2ccccc2/C1=N/N=C/c1cccc([N+](=O)[O-])c1", "assay": "MTT", "setting": "24 h", "IC50": "38.3 µg/mL"}
{"SMILES": "CC(=O)N1CCC(Nc2cc(C(=O)NC[C@H](O)CN3CCc4ccccc4C3)ncn2)CC1", "assay": "CCK-8", "setting": "72 h", "IC50": "> 100 µM"}
{"SMILES": "C[C@H]1[C@H](C)CC[C@]2(C(=O)O)CC[C@]3(C)C(=CC[C@@H]4[C@@]5(C)CC[C@H](O)C(C)(C)[C@@H]5CC[C@]43C)[C@H]12", "assay": "MTT", "setting": "24 h", "IC50": "15 µM"}
{"SMILES": "S=C(N/N=C/c1cccc2cc3ccccc3nc12)Nc1ccccc1", "assay": "MTT", "setting": "48 h", "IC50": "> 50 µM"}
{"SMILES": "Cc1ccc(S(=O)(=O)n2cc(/C=N/NC(=O)c3cccnc3)c3ccccc32)cc1", "assay": "MTT", "setting": "48 h", "IC50": "18.1 µM"}
{"SMILES": "C[C@H]1[C@H](C)CC[C@]2(C)CC[C@]3(C)C(=CC(=O)[C@@H]4[C@@]5(C)CC[C@@H](O)[C@](C)(C(=O)NCc6cn(-c7ccc(Br)cc7)nn6)[C@@H]5CC[C@]43C)[C@H]12", "assay": "MTT", "setting": "24 h", "IC50": "72.5 µM"}
{"SMILES": "Cc1cc(NS(=O)(=O)c2ccc(NC(=O)/C(C#N)=C/c3ccc(N4CCCCC4)cc3)cc2)no1", "assay": "MTT", "setting": "48 h", "IC50": "20 µM"}
{"SMILES": "COc1cccc2c1C(=O)c1c(O)c3c(c(O)c1C2=O)C[C@@](O)(C(=O)CO)C[C@@H]3O[C@H]1C[C@H](N)[C@H](O)[C@H](C)O1", "assay": "SRB", "IC50": "0.18 µM"}
